# AF4-AF9 inh: inhibitors of AF4 peptide binding to AF9, primary screen, biochemical, AlphaScreen, biotin-AF4 peptide, FLAG-AF9, single point; inhibition, % at 10 µM; 350,000 tested, 0.47% active; Protein AF-9 (Homo sapiens), P42568;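 active = every replicate reaching a set inhibition limit, whatever the replicate mean, cut at about 25% in these data; inconclusive = mean inhibition reaches that limit but some replicates miss it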
# Target sequence (P42568 whole entry, looked up): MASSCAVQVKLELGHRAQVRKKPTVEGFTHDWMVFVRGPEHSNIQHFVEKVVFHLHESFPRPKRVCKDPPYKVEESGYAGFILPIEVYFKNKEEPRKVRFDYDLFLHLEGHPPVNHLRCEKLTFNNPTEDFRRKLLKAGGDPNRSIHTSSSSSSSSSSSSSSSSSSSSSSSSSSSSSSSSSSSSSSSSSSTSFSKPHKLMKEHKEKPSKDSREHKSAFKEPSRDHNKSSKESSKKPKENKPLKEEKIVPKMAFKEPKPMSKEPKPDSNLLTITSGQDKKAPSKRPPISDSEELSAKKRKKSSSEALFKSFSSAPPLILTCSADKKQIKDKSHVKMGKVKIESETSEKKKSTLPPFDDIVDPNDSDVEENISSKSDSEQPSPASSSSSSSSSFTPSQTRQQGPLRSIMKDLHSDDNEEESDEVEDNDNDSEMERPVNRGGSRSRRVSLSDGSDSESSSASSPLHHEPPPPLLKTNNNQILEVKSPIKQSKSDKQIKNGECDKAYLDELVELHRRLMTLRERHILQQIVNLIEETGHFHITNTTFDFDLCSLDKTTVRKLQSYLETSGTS
# S100A4 inh HTS: inhibitors of S100A4-myosin IIA peptide binding, primary screen, biochemical, fluorescence polarization, TAMRA-MyoIIA peptide. Protein S100-A4 (Homo sapiens), P26447. inhibition, % at 10.7 µM. 360,000 tested, 0.14% active;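 active = mean inhibition of at least 70% across replicates, with every replicate also reaching that level; inconclusive = mean inhibition reaches 70% but some replicates fall short; inactive = mean inhibition below 70%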
# Target sequence (P26447 whole entry, looked up): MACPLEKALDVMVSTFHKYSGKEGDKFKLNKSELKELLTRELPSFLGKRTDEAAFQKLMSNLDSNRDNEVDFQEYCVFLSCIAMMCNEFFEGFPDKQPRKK
#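 Material: human S100A4 monomer with TAMRA-labelled myosin IIA peptide; buffer or medium: HEPES pH 7.2 with CaCl2, KCl, NaCl, DTT, Triton; compound dosing: one concentration per compound; schedule: 5 min incubation before reading; benchmarks: neutral control DMSO, positive control TFP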
# DENV2 CPE: inhibitors of DENV2 cytopathic effect, primary screen, cell-based, plate reader, single concentration; DENV2-infected cells, cytopathic effect rescue; CPE inhibition, % at 9.99 µM; 350,000 tested, 1.7% active; AID 651640, 2012; in the data active = CPE inhibition above about 20%, passing the limit was not always enough; inconclusive = no clear call, values can overlap the other calls; tested in BHK-21 cells
# CaV13 ICDI inh: Disruptors of the CACNA1D IQ motif to Ca2+-dependent inactivation inhibitor domain association, primary screening, Förster resonance energy transfer in intact living …; HEK cells, CFP/YFP FRET ICDI-IQ, plate reader, 10 min; percent FRET-ratio fall versus neutral wells; inhibition, % at 12.3 µM; 340,000 tested, 0.098% active; AID 743397;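 active = mean replicate inhibition of at least 30% and at least 1% of replicates passing that level; inconclusive = only one of the two criteria is met; inactive = neither criterion is met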
# SIRT5 block: SIRT5 desuccinylase inhibitors, primary screen, biochemical, fluorescence imaging, single point, set 5; NAD-dependent protein deacylase sirtuin-5, mitochondrial (Homo sapiens), Q9NXA8; inhibition, % at 15 µM; AID 652115, 2013; 330,000 tested, 1.1% active; Purified SirT5, succinyl-peptide AMC, trypsin-coupled fluorescence; in the data active = inhibition above about 15%; inconclusive = no clear call, values can overlap the other calls
# Hits are given with their value; . = inactive; ? = inconclusive; / = not tested or not shown; + = active, no number; ! = repeats disagree. A selection: hits, their analogues and other compounds. The true share with any hit is near 2.7%.
SMILES,AF4-AF9 inh,S100A4 inh HTS,DENV2 CPE,CaV13 ICDI inh,SIRT5 block
N#Cc1ccc(-c2ccc(C3[C@H]4CNC[C@@H]3N4C(=O)NC3CCCCC3)cc2)cc1 (some centres not stated),/,/,23,/,/
Cc1ncc([N+](=O)[O-])n1CC(=O)Nc1ccc(F)c(F)c1,.,.,35,.,.
COC(=O)N(C)C[C@@H]1OCc2cn(nn2)CCCC(=O)N([C@H](C)CO)C[C@H]1C,.,.,.,/,.
C=C1C[C@H](O[C@@H]2O[C@H](CO)[C@@H](O)[C@H](O)[C@H]2O)[C@@H]2[C@H](OC(=O)[C@H]2C)[C@H]2[C@H](C)[C@H](O)C[C@@H]12,.,.,55,.,/
CCC(=O)N1[C@H](CO)[C@@H](c2ccccc2)C12CN(Cc1nccs1)C2,.,.,73.1,/,.
N#C[C@H]1N[C@H](CO)[C@H]1c1ccc(C#Cc2ccc(F)cc2)cc1,.,.,55,/,.
C[C@H]1CN([C@@H](C)CO)C(=O)c2cc(NS(=O)(=O)c3ccccc3)ccc2O[C@@H]1CN(C)Cc1ccc2c(c1)OCO2,.,.,.,/,/
Cc1cccc(C)c1NC(=S)NC(C)CCc1ccccc1 (configuration not stated),.,.,46.9,.,.
COc1ccc(S(=O)(=O)Nc2ccc3c(c2)C(=O)N([C@@H](C)CO)C[C@@H](C)[C@H](CN(C)C(=O)Nc2ccccc2)OCCCC[C@@H](C)O3)cc1,.,103,.,/,.
CC(=O)NC[C@@H]1[C@@H](c2ccc(-c3cccnc3)cc2)[C@H](CO)N1C(=O)C1CCC1,/,/,31,/,/
O=C(NCc1ccc(F)cc1)[C@H]1[C@H](CO)[C@H]2Cn3c(cccc3=O)[C@@H]1N2C(=O)C1CC1,.,.,.,/,.
CCCNC(=O)N1[C@H](C#N)[C@@H](c2ccccc2-c2ccccc2)[C@@H]1CO,.,.,.,/,.
O=C(C[C@@H]1C[C@@H]2c3cc(NC(=O)C4CCC4)ccc3O[C@@H]2[C@@H](CO)O1)NCc1ccccc1F,.,/,.,/,/
C[C@@H]1CN([C@@H](C)CO)C(=O)Cc2cc(NC(=O)Nc3ccccc3)ccc2O[C@@H]1CN(C)C(=O)Nc1ccc(F)cc1,.,.,40,/,.
COc1ccc2c3c([nH]c2c1)[C@@H](CO)N(Cc1ccc(F)cc1)CC31CCN(C(=O)NC(C)C)CC1,.,.,.,/,.
Cc1cc(Cl)c(OCCCNC2CCCC2)c(Br)c1,.,.,27,.,.
C[C@@H]1CN([C@@H](C)CO)C(=O)Cc2cc(NC(=O)Nc3ccccc3)ccc2O[C@H]1CN(C)S(=O)(=O)c1cccs1,.,.,25,/,.
COc1ccc(NC(=O)N(C)C[C@H]2Oc3ccc(NC(=O)Nc4ccc5c(c4)OCO5)cc3CC(=O)N([C@H](C)CO)C[C@H]2C)cc1,/,/,.,/,/
Nc1nc(CSc2ccccc2)nc(N2CCCCC2)n1,.,.,.,.,.
CCOc1ccc(-c2nnc(SCC(=O)N3CCN(c4ccccc4)CC3)o2)cc1,.,.,.,.,/
CNC[C@H]1OCCCC[C@@H](C)Oc2ccc(N(C)C)cc2C(=O)N([C@H](C)CO)C[C@H]1C,.,.,?,/,15
OCC1OCOC2C(CO)OCOC12 (configuration not stated),.,.,122.8,/,.
N#Cc1c2ccc(O)cc2n2ccccc12,.,.,.,+,.
Cc1cccc(S(=O)(=O)N2CC[C@H]3[C@H](CO)Nc4ccc(C#Cc5ccc(F)cc5)cc4[C@H]32)c1,.,.,.,/,.
O=C(NC1CCCCC1)[C@@H]1[C@@H](CO)[C@@H]2Cn3c(cccc3=O)[C@@H]2N1CC1CCCC1,.,.,.,/,21
SMILES,AF4-AF9 inh,S100A4 inh HTS,DENV2 CPE,CaV13 ICDI inh,SIRT5 block
COc1ccccc1CNC(=O)C1CCC(CNS(=O)(=O)c2ccc(F)cc2)CC1 (configuration not stated),.,.,.,.,21
COc1ccccc1CN1CC(C(=O)N(C)CCCn2nc(C)cc2C)CCC1=O (configuration not stated),.,.,51.5,/,.
CC(=O)c1c(C)[nH]c(C(=O)N2CCN(c3ccccn3)CC2)c1C,.,.,.,.,.
COc1ccc(NC(=O)N(C)C[C@H]2Oc3c(NC(=O)Nc4ccccc4)cccc3C(=O)N([C@H](C)CO)C[C@H]2C)cc1,.,.,.,/,.
COc1ccc(S(=O)(=O)Nc2ccc3c(c2)C(=O)N([C@@H](C)CO)C[C@@H](C)[C@@H](CN(C)Cc2ccncc2)OCCCC[C@H](C)O3)cc1,.,.,37,/,.
CCOP(=O)(OCC)c1ccc2c(c1)C(=O)c1ccccc1CC2,/,.,46,.,/
COC(=O)C1=C(C)N(Cc2ccco2)C(=O)N[C@@H]1c1ccco1,.,.,60,.,.
O=C(C[C@H]1CC[C@H]2[C@@H](COC[C@@H](O)CN2C(=O)Nc2ccc(C(F)(F)F)cc2)O1)NCC1CCCCC1,.,.,.,/,.
COc1ccc(CN(C)C[C@H]2Oc3ccc(NS(=O)(=O)c4ccc(OC)cc4)cc3CC(=O)N([C@H](C)CO)C[C@H]2C)cc1,.,.,.,/,.
CCC(=O)N1CC2(C1)[C@H](c1ccc(-c3ccccc3OC)cc1)[C@@H](CO)N2C(C)=O,.,.,.,/,.
COc1ccc(NC(=O)N(C)[C@H]2C[C@H]3c4[nH]c5ccccc5c4CCN3C(=O)[C@H]2CO)cc1,.,.,.,.,.
CCCCC1=CC2=C(c3ccco3)C(=O)C(C)(OC(=O)c3ccc(OC)cc3)C(=O)C2=CN1CC1CC1 (configuration not stated),.,.,.,.,/
C[C@H](CO)N1C[C@H](C)[C@H](CN(C)C(=O)Nc2ccc(F)cc2)Oc2ccc(NC(=O)CCCN(C)C)cc2C1=O,.,.,.,/,/
CN1C(C)(C)c2ccccc2OS1(=O)=O,.,.,25.0,.,.
C[C@H](CO)N1C[C@H](C)[C@H](CN(C)Cc2ccc(C(F)(F)F)cc2)OCCCC[C@H](C)Oc2ccc(NC(=O)c3ccncc3)cc2C1=O,.,.,?,/,.
O=C(NCCCN1CCCC1=O)C1CCN(S(=O)(=O)c2ccccc2)CC1,?,.,.,.,.
CN(C)C(=O)c1ccc(-c2ccc([C@@H]3[C@H](CO)N4CCCCN(C(=O)C5CCC5)C[C@@H]34)cc2)cc1,.,.,.,/,.
COc1cccc(CN2[C@@H]3CNC[C@H]2C3c2ccc(-c3cccc(OC)c3)cc2)c1 (some centres not stated),.,.,.,/,.
CCN(C(=O)CSc1nnc(NCCOC)s1)c1c(N)n(Cc2ccccc2)c(=O)[nH]c1=O,.,.,69,.,.
